Measured values as given in ChEMBL document CHEMBL4373710, “DNA Structural Alteration Leading to Antibacterial Properties of 6-Nitroquinoxaline Derivatives” (J Med Chem, 2019).
≈ marks a conversion by molar mass, not a printed value. Calls of active or inactive are those of the source. No cut-off for these calls is given here.

Legend:
Staphylococcus aureus = experiment: Antibacterial activity against Staphylococcus aureus MTCC737 measured after 6 hrs by broth microdilution assay; assay type: functional; conditions: MTCC737, 6 h
Method in brief: (§1)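 Broth microdilution per CLSI; 5×10^5 cfu/mL bacteria in LB broth; compounds from DMSO stocks, final DMSO under 0.6%, with DMSO control. Plates incubated at the strain's recommended growth temperature and time; growth read as OD600.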

[1] = tested on: Staphylococcus epidermidis; experiment: Antibacterial activity against Staphylococcus epidermidis MTCC3615 by broth microdilution assay; assay type: functional; method in brief: as §1
[2] = Antibacterial activity against Arthrobacter chlorophenolicus A6MTCC3706 by broth microdilution assay; assay type: functional; conditions: Pseudarthrobacter chlorophenolicus; method in brief: as §1
Escherichia coli = experiment: Antibacterial activity against Escherichia coli MTCC1916 by broth microdilution assay; assay type: functional; method in brief: as §1
Pseudomonas aeruginosa = experiment: Antibacterial activity against Pseudomonas aeruginosa MTCC1688 by broth microdilution assay; assay type: functional; method in brief: as §1
HEK293 = experiment: Cytotoxicity against HEK293 cells measured after 24 hrs by MTT assay; assay type: cell-based; conditions: Homo sapiens, HEK293, 24 h
Method in brief: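 HEK 293 cells, 4000/well, seeded overnight in DMEM + 10% FBS at 37°C in CO2; compound dose series for 24 h (final DMSO <0.5%, DMSO-only control). MTT at 1 mg/mL final for 3 h, formazan dissolved in DMSO, absorbance 595 nm; IC50 from triplicate OD data.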

[3] = Binding affinity to pCDNA 3.1 (unknown origin) assessed as DNA unwinding effect up to 6:1 compound to DNA ratio measured after 16 hrs by EtBr staining agarose gel shift assay
Method in brief: (§2)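 pCDNA3.1 plasmid (amplified in E. coli DH5α), 40 µM, in 50 mM NaP pH 7, 10 mM NaCl, mixed with compound at set compound:DNA base-pair ratios; 16 h at 37°C. Run on 1% agarose at 50 V ~3 h, stained with EtBr 1 µg/mL for 5 min, imaged.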

Calf thymus DNA [4] = experiment: Binding affinity to calf thymus DNA assessed as change in B-DNA structure at 15 to 60 uM by circular dichroism method; assay type: nucleic-acid assay; conditions: Bos taurus
Calf thymus DNA [5] = experiment: Binding affinity to calf thymus DNA assessed as appearance of induced CD at 15 to 60 uM by circular dichroism method; assay type: nucleic-acid assay; conditions: Bos taurus
DNA [6] = experiment: Binding affinity to Escherichia coli pBR322 DNA assessed as DNA compaction up to 5:1 compound to DNA ratio by atomic force microscopic analysis; assay type: nucleic-acid assay
Method in brief: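 Supercoiled pBR322 plasmid treated with compound at [compound]:[DNA bp] ratios from 0.5:1 up to 5:1, imaged by AFM; DNA height measured.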

Calf thymus DNA [7] = experiment: Binding affinity to calf thymus DNA by isothermal titration calorimetric analysis; assay type: nucleic-acid assay; conditions: Bos taurus
[8] = Solubility of the compound in pH 7 phosphate buffer at 100 uM by UV absorption spectra analysis; assay type: physicochemical; conditions: pH 7, 100 µM
[9] = Binding affinity to pCDNA 3.1 (unknown origin) assessed as DNA unwinding effect at 1:1 compound to DNA ratio measured after 16 hrs by EtBr staining agarose gel shift assay; method in brief: as §2
[10] = Binding affinity to pCDNA 3.1 (unknown origin) assessed as DNA condensation at 5:1 compound to DNA ratio measured after 16 hrs by EtBr staining agarose gel shift assay; method in brief: as §2
Calf thymus DNA [11] = experiment: Binding affinity to calf thymus DNA assessed as change in B-DNA structure at 265 nm by circular dichroism method; assay type: nucleic-acid assay; conditions: Bos taurus
Calf thymus DNA [12] = experiment: Binding affinity to calf thymus DNA assessed as appearance of induced CD at […] by circular dichroism method; assay type: nucleic-acid assay; conditions: Bos taurus
DNA [13] = experiment: Inhibition of ethidium bromide binding to Staphylococcus aureus DNA by fluorescence assay; assay type: nucleic-acid assay
Method in brief: (§3)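 Fluorescence intercalator displacement: S. aureus genomic DNA 10 µM plus EtBr 5 µM in 10 mM NaP pH 7, 10 mM NaCl, 1% DMSO, at 25 and 37 °C; titrated with 2.5–100 µM compound. Excitation 480 nm, emission 520–700 nm, inner-filter corrected, triplicates; Stern–Volmer analysis, F0/F = 1 + Ksv[Q].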

DNA [14] = experiment: Inhibition of ethidium bromide binding to Staphylococcus aureus DNA assessed as Stern-Volmer quenching constant by fluorescence assay; assay type: nucleic-acid assay; method in brief: as §3

Structure (SMILES) | MIC (Staphylococcus aureus) | MIC [1] | MIC [2] | MIC (Escherichia coli) | MIC (Pseudomonas aeruginosa) | Activity [3] | Activity (Calf thymus DNA [4]) | Activity (Calf thymus DNA [5]) | Activity (DNA [6]) | Activity (Calf thymus DNA [7]) | solubility [8] | Activity [9] | Activity [10] | Activity (Calf thymus DNA [11]) | Activity (Calf thymus DNA [12]) | inhibition (DNA [13]) | KSV (DNA [14]) | Ka (Calf thymus DNA [7]) | IC50 (HEK293)
Cc1ccc(CNc2nc3ccc([N+](=O)[O-])cc3nc2NCCCN(C)C)cc1 | 5.92 µg/mL (≈ 15 µM) | 3.94 µg/mL (≈ 9.99 µM) | 2.76 µg/mL (≈ 7 µM) | 110 µg/mL (≈ 279 µM) | > 200 µg/mL |  |  |  |  |  |  |  |  |  |  |  |  |  | 15.8 µg/mL (≈ 40 µM)
COc1ccccc1CNc1nc2ccc([N+](=O)[O-])cc2nc1NCCCN(C)C | 8.21 µg/mL (≈ 20 µM) | 6.16 µg/mL (≈ 15 µM) | 6.16 µg/mL (≈ 15 µM) | > 200 µg/mL | > 200 µg/mL |  |  |  |  |  |  |  |  |  |  |  |  |  | 36.1 µg/mL (≈ 88 µM)
CN(C)CCCNc1nc2cc([N+](=O)[O-])ccc2nc1NCc1ccc(Br)cc1 | 3.45 µg/mL (≈ 7.51 µM) | 3.45 µg/mL (≈ 7.51 µM) | 2.29 µg/mL (≈ 4.99 µM) | 4.59 µg/mL (≈ 9.99 µM) | > 230 µg/mL |  |  |  |  |  |  |  |  |  |  |  |  |  | 9.63 µg/mL (≈ 21 µM)
CN(C)CCCNc1nc2cc([N+](=O)[O-])ccc2nc1NCc1cc(F)cc(C(F)(F)F)c1 | 0.93 µg/mL (≈ 1.99 µM) | 1.63 µg/mL (≈ 3.49 µM) | 2.33 µg/mL (≈ 5 µM) | 35 µg/mL (≈ 75 µM) | > 235 µg/mL |  |  |  |  |  |  |  |  |  |  |  |  |  | 2.67 µg/mL (≈ 5.72 µM)
COc1ccc(CNc2nc3ccc([N+](=O)[O-])cc3nc2NCCCN(C)C)cc1 | 10.3 µg/mL (≈ 25 µM) | 5.13 µg/mL (≈ 12.5 µM) | 4.1 µg/mL (≈ 9.99 µM) | > 200 µg/mL | > 200 µg/mL |  |  |  |  |  |  |  |  |  |  |  |  |  | 38.6 µg/mL (≈ 94 µM)
CN(C)CCCNc1nc2cc([N+](=O)[O-])ccc2nc1NCc1cc(C(F)(F)F)cc(C(F)(F)F)c1 | 1.03 µg/mL (≈ 1.99 µM) | 0.52 µg/mL (≈ 1.01 µM) | 1.81 µg/mL (≈ 3.5 µM) | > 250 µg/mL | > 250 µg/mL |  |  |  |  |  |  | Active | Active | Dose-dependent effect | Dose-dependent effect | Dose-dependent effect | 2 ×10⁴ /M | 9.9 ×10⁴ /M | 4.32 µg/mL (≈ 8.36 µM)

More lines, main results first:

MIC (Staphylococcus aureus) | MIC [1] | MIC [2] | MIC (Escherichia coli) | MIC (Pseudomonas aeruginosa) | Activity [3] | Activity (Calf thymus DNA [4]) | Activity (Calf thymus DNA [5]) | Activity (DNA [6]) | Activity (Calf thymus DNA [7]) | solubility [8] | Activity [9] | Activity [10] | Activity (Calf thymus DNA [11]) | Activity (Calf thymus DNA [12]) | inhibition (DNA [13]) | KSV (DNA [14]) | Ka (Calf thymus DNA [7]) | Structure (SMILES) | IC50 (HEK293)
4.46 µg/mL (≈ 9.99 µM) | 4.46 µg/mL (≈ 9.99 µM) | 4.46 µg/mL (≈ 9.99 µM) | > 220 µg/mL | > 220 µg/mL |  |  |  |  |  |  |  |  |  |  |  |  |  | CN1CCN(c2nc3cc([N+](=O)[O-])ccc3nc2NCc2ccc(C(F)(F)F)cc2)CC1 | 6.99 µg/mL (≈ 15.7 µM)
> 200 µg/mL | > 200 µg/mL | > 200 µg/mL | > 200 µg/mL | > 200 µg/mL | inactive | inactive | inactive | inactive | inactive | Soluble |  |  |  |  |  |  |  | O=[N+]([O-])c1ccc2nc(NCc3ccc(C(F)(F)F)cc3)c(N3CCCCC3)nc2c1 | > 200 µg/mL
3.78 µg/mL (≈ 7.51 µM) | 3.78 µg/mL (≈ 7.51 µM) | 1.76 µg/mL (≈ 3.5 µM) | 3.78 µg/mL (≈ 7.51 µM) | > 250 µg/mL |  |  |  |  |  |  |  |  |  |  |  |  |  | CN1CCN(CCCNc2nc3cc([N+](=O)[O-])ccc3nc2NCc2ccc(C(F)(F)F)cc2)CC1 | 9.53 µg/mL (≈ 18.9 µM)
3.47 µg/mL (≈ 7.5 µM) | 3.47 µg/mL (≈ 7.5 µM) | 3.47 µg/mL (≈ 7.5 µM) | 2.31 µg/mL (≈ 4.99 µM) | > 230 µg/mL |  |  |  |  |  |  |  |  |  |  |  |  |  | CN(C)CCCCNc1nc2cc([N+](=O)[O-])ccc2nc1NCc1ccc(C(F)(F)F)cc1 | 9.73 µg/mL (≈ 21 µM)
